Experimental data as given in ChEMBL document CHEMBL2424625, “Synthesis and structure-activity relationships of novel indazolyl glucocorticoid receptor partial agonists” (Bioorg Med Chem Lett, 2013).

Key:
Progesterone receptor = molecular target: T1, Progesterone receptor (Homo sapiens, UniProt P06401); experiment: Binding affinity to progesterone receptor (unknown origin) by fluorescence assay
T1 sequence (P06401 whole entry): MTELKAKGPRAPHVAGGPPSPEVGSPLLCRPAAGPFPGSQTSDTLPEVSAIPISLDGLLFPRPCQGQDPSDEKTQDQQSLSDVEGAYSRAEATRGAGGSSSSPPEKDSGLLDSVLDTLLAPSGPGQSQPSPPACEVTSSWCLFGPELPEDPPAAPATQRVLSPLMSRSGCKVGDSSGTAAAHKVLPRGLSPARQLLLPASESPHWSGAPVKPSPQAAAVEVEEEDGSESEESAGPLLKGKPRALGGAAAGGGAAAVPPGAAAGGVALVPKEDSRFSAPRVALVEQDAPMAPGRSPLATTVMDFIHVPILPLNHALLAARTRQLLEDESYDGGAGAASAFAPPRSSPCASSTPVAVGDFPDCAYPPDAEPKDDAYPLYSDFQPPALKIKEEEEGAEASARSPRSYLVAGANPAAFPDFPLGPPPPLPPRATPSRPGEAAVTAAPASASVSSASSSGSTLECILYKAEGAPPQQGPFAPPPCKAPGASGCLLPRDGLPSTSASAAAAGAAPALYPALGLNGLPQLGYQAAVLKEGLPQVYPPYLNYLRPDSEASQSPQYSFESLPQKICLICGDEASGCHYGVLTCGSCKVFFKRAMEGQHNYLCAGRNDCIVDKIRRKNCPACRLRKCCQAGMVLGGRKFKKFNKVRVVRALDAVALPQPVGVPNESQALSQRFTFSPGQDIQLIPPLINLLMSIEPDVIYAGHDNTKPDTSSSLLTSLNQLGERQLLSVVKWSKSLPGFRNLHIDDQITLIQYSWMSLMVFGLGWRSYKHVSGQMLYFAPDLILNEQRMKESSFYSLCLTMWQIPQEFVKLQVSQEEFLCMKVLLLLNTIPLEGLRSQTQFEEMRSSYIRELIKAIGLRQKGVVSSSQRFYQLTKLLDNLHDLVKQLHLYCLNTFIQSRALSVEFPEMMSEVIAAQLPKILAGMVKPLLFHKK
In short: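 Fluorescence polarization competition between test compound and a fluorescently labeled ligand for binding to full-length receptor or its ligand binding domain. IC50 was fit to the signal by four-parameter logistic equation. Ki = IC50/(1 + ligand concentration/Kd) (Cheng–Prusoff).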

Glucocorticoid receptor [1] = molecular target: T2, Glucocorticoid receptor (Homo sapiens, UniProt P04150); experiment: Binding affinity to glucocorticoid receptor (unknown origin) by fluorescence assay
T2 sequence (P04150 whole entry): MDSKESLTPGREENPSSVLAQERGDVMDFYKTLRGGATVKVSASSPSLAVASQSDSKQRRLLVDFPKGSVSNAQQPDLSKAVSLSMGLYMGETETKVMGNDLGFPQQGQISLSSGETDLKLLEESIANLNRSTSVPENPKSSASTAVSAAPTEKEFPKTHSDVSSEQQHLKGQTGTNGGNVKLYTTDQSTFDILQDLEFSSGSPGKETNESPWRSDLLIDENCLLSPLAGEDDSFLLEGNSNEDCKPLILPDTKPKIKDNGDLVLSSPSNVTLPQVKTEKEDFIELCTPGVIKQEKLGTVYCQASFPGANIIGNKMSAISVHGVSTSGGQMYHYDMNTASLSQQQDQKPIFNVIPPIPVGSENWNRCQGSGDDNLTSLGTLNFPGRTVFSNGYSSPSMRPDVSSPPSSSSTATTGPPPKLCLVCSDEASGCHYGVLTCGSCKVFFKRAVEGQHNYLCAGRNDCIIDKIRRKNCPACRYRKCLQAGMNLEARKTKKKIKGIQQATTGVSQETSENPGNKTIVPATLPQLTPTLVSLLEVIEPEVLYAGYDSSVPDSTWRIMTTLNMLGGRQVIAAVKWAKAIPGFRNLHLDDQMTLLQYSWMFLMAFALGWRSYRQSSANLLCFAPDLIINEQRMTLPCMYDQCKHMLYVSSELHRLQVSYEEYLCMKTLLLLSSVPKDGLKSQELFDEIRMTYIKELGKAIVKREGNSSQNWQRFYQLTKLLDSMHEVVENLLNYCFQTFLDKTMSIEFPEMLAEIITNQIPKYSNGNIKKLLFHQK

[2] = molecular target: T3, Glucocorticoid receptor (Homo sapiens) (UniProt P04150); experiment: Transrepression activity at glucocorticoid receptor in human A549 cells assessed as inhibition of IL1beta-stimulated NFkappaB-dependent E-selectin transcription by luciferase reporter gene assay relative to dexamethasone; assay type: cell-based
T3 sequence (whole entry): T2 sequence (P04150 whole entry)
In short: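 In A549 lung epithelial cells, NFkB activity was induced with IL-1β (0.5 ng/ml). Inhibition was quantitated as decreased luciferase activity. […] Values are means of two or more experiments in triplicate.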

Glucocorticoid receptor [3] = molecular target: T2, Glucocorticoid receptor; experiment: Transrepression activity at glucocorticoid receptor in human A549 cells assessed as inhibition of IL1beta-stimulated NFkappaB-dependent E-selectin transcription by luciferase reporter gene assay; assay type: cell-based
[4] = molecular target: T3, Glucocorticoid receptor (Homo sapiens); experiment: Transactivation activity at glucocorticoid receptor ligand binding domain (unknown origin) expressed in human Hela cells co-expressing GAL4 DNA binding domain assessed as NP-1-stimulated GRE activation by luciferase reporter gene assay relative to dexamethasone; assay type: cell-based
In short: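 HeLa line (NP-1) stably transfected with a GR-LBD chimera cloned into a GAL4 luciferase reporter was run in agonist mode. Direct GR-LBD activation was read as increased luciferase activity. […] Values are means of two or more experiments in triplicate.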

Glucocorticoid receptor [5] = molecular target: T2, Glucocorticoid receptor; experiment: Transrepression activity at glucocorticoid receptor in human A549 cells assessed as inhibition of PMA-stimulated AP1 response element by luciferase reporter gene assay; assay type: cell-based

| Ki (Progesterone receptor) | Ki (Glucocorticoid receptor [1]) | Efficacy [2] | EC50 (Glucocorticoid receptor [3]) | Efficacy [4] | EC50 (Glucocorticoid receptor [5]) | SMILES |
| --- | --- | --- | --- | --- | --- | --- |
| > 5000 nM | 0.81 nM | 90% | 6.85 nM | 65% | 12.4 nM | CC(C)(CNC(=O)CC(F)(F)F)[C@@H](c1ccccc1)c1ccc2c(cnn2-c2ccc(F)cc2)c1 |
| 406 nM | 0.64 nM | 86% | 7.6 nM | 24% | 20.4 nM | CC(C)(CNS(=O)(=O)CC(F)(F)F)[C@@H](c1ccccc1)c1ccc2c(cnn2-c2ccc(F)cc2)c1 |
| > 5000 nM | 5.14 nM | 65% | 58 nM | 12% | 57 nM | CC(C)(C)NC(=O)NCC(C)(C)[C@@H](c1ccccc1)c1ccc2c(cnn2-c2ccc(F)cc2)c1 |
